Consider three compounds from ChEMBL document CHEMBL4613267, “Novel Potent Muscarinic Receptor Antagonists: Investigation on the Nature of Lipophilic Substituents in the 5- and/or 6-Positions of the 1,4-Dioxane Nucleus” (J Med Chem, 2020).

Broadly, the Ki is the equilibrium dissociation constant of an inhibitor or competing ligand from its target.

Assay [1] concerns the target T1, Muscarinic acetylcholine receptor (Mus musculus) (UniProt Q920H4+Q9ERZ4+P12657+P32211+Q9ERZ3). The experiment in a line: Activity at muscarinic receptor in BALB/c mouse MSC assessed as reduction in cell viability at 10^-4M incubated for 24 hrs by Cell-titer 96 aqueous one solution reagent based assay. Format: […]. The essentials: (§1)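 Bone-marrow MSCs from mouse, cultured for 2 weeks, then seeded at 5,000 cells/well in DMEM with 10% heat-inactivated FCS. Exposed to compound at 10–4 to 10–10 M for 24 h, with vehicle (DMSO) and untreated controls. Viability read by MTS reagent (2 h, 5% CO2) as absorbance at 490 nm. Mean ± SEM of four independent experiments.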

For assay [2], the target named is T1, Muscarinic acetylcholine receptor (Mus musculus). Briefly: Activity at muscarinic receptor in BALB/c mouse MSC assessed as increase in cell viability at 10^-10M incubated for 24 hrs by Cell-titer 96 aqueous one solution reagent based assay. Format: […]. The procedure, abridged: as §1
Assay [3] shares this target. The experiment in a line: Antagonist activity at muscarinic receptor in BALB/c mouse MSC assessed as inhibition of carbachol-induced increase in cell viability at 10^-4 to 10^-10M incubated for 24 hrs by Cell-titer 96 aqueous one solution reagent based assay. The assay is classed as […]. The essentials:
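Mouse bone-marrow MSCs kept as adherent cultures, with medium changes, for 2 weeks, then plated at 5,000 cells/well in DMEM with 10% HIFCS. Antagonist (10–4 to 10–10 M) given for 1 h, medium replaced, then carbachol 10–10 M for 24 h. Viability read by MTS, 2 h incubation, absorbance 490 nm. Controls were vehicle (DMSO) and untreated cells. Four independent experiments, mean ± SEM.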

Assay [4] shares this target. To be noted: BALB/c, 10^-10M.
The target of assay [5] is T2, Muscarinic acetylcholine receptor M2 (Homo sapiens, UniProt P08172).
T2 sequence (P08172 whole entry): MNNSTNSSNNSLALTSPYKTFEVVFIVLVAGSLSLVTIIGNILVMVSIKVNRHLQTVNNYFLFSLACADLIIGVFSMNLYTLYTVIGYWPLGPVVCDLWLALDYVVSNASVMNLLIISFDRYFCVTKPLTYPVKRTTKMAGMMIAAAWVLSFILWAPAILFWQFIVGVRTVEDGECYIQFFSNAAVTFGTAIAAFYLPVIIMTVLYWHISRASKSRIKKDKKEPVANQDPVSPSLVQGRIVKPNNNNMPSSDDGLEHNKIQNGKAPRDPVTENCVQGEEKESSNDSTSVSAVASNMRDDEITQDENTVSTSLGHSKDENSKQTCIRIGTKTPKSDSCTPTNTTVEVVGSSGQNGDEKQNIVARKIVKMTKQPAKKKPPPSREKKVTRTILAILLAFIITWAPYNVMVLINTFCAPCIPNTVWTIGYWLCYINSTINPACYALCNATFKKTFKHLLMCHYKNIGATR
The experiment in a line: Displacement of [3H]NMS from human recombinant muscarinic receptor M2 expressed in CHO-K1 cell membranes incubated for 2 hrs by scintillation counting method. The procedure, abridged:
(§2)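 Membranes from CHO-K1 cells stably expressing each human subtype, homogenised in 25 mM sodium phosphate, 5 mM MgCl2, pH 7.4. About 25–70 μg/mL protein incubated with 0.2 nM [3H]NMS and test compound for 2 h at r.t. Nonspecific binding defined with 10 μM atropine. Filtration, then counting. Four-parameter logistic fit gave IC50, converted to Ki. Mean ± S.E.M. of ≥3 experiments in duplicate.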

Assay [6] concerns the target T3, Muscarinic acetylcholine receptor M4 (Homo sapiens, UniProt P08173).
T3 sequence (P08173 whole entry): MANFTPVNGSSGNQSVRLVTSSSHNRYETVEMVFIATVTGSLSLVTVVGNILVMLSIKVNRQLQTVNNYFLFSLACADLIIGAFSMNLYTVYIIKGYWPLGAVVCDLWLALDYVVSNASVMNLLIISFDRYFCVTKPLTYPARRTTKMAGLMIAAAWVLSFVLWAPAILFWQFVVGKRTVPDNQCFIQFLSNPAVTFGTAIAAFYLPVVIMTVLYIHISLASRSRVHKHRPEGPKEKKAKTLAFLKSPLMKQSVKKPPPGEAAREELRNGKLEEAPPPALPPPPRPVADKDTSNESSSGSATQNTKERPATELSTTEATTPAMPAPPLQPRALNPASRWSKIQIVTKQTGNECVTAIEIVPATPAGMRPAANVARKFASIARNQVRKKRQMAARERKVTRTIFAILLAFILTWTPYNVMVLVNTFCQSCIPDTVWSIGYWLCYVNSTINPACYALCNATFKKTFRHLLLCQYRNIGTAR
Briefly: Displacement of [3H]NMS from human recombinant muscarinic receptor M4 expressed in CHO-K1 cell membranes incubated for 2 hrs by scintillation counting method. The procedure, abridged: (§3)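 CHO-K1 membranes stably expressing hM4 or hM5, at about 25–70 μg/mL protein, in 25 mM sodium phosphate with 5 mM MgCl2, pH 7.4. Competition with 0.2 nM [3H]NMS for 2 h at r.t.; nonspecific binding defined with 10 μM atropine. Filtration, then scintillation counting. IC50 from four-parameter logistic fit, converted to Ki. Mean ± S.E.M. of ≥3 experiments, each in duplicate.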
(In a radioligand displacement assay an active substance lowers the binding of a labelled ligand.)

For assay [7], the target named is Muscarinic acetylcholine receptor M3 (Homo sapiens, UniProt P20309). Briefly: Displacement of [3H]NMS from human recombinant muscarinic receptor M3 expressed in CHO-K1 cell membranes incubated for 2 hrs by scintillation counting method. The essentials:
as §2

Assay [8] has as its target T4, Muscarinic acetylcholine receptor M5 (Homo sapiens, UniProt P08912).
T4 sequence (P08912 whole entry): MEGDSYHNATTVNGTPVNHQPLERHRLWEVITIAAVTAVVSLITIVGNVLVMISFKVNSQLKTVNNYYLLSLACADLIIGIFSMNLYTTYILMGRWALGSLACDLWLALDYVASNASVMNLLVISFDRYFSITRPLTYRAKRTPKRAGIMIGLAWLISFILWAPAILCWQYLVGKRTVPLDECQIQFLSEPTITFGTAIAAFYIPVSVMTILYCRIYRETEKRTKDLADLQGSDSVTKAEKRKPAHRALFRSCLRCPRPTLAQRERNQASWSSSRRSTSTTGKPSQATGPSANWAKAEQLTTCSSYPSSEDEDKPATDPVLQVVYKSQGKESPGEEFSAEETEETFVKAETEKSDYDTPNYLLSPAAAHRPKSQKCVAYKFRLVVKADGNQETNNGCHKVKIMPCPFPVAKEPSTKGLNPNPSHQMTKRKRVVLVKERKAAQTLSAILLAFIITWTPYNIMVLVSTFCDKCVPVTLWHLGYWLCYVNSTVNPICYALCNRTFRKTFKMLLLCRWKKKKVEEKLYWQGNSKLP
The experiment in a line: Displacement of [3H]NMS from human recombinant muscarinic receptor M5 expressed in CHO-K1 cell membranes incubated for 2 hrs by scintillation counting method. The procedure, abridged:
as §3

Assay [9] deals with T5, Muscarinic acetylcholine receptor M1 (Homo sapiens, UniProt P11229).
T5 sequence (P11229 whole entry): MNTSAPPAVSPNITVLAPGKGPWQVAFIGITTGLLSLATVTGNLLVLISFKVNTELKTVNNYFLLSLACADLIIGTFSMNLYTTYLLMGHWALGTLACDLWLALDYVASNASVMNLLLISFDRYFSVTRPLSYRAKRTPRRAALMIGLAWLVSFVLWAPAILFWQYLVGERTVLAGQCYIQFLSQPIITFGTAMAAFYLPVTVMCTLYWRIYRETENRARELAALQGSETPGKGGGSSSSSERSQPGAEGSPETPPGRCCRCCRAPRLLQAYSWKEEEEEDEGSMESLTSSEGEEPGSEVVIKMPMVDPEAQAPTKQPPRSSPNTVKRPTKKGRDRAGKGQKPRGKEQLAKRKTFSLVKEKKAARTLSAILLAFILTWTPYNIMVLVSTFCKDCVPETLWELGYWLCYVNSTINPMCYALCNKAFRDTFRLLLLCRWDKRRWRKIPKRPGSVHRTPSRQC
The experiment in a line: Displacement of [3H]NMS from human recombinant muscarinic receptor M1 expressed in CHO-K1 cell membranes incubated for 2 hrs by scintillation counting method. The procedure, abridged:
as §2

Activity calls are given as the source filed them. The rule behind the calls is not given here.

Muscarinic acetylcholine receptor M3, sequence (P20309 whole entry): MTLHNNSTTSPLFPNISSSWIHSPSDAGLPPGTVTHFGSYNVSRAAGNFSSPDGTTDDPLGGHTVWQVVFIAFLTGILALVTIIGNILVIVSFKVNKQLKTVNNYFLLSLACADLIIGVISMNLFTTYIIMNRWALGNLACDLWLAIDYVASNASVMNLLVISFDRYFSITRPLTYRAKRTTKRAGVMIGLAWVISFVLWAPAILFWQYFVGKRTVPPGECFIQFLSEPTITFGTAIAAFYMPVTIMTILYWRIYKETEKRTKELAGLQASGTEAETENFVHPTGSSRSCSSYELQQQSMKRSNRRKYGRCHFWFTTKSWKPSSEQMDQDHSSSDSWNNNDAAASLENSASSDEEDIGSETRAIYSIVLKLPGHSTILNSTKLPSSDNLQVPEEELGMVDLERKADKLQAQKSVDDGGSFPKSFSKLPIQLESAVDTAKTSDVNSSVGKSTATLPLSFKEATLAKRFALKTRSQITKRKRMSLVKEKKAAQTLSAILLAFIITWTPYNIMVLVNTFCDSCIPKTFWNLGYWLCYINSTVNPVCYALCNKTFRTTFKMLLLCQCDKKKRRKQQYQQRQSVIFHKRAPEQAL

For the compound `C[N+](C)(C)C[C@@H]1COC[C@](c2ccccc2)(C2CCCCC2)O1` (relative stereo), the outcome in assay [1] and in assay [2] was Active. For the same compound, in assay [3], the inhibition entry is “Active”.

In the case of `CN1[C@@H]2CC[C@H]1C[C@@H](OC(=O)C(CO)c1ccccc1)C2` (stereo partly specified), the outcome in [1] and in assay [2] was Active. Moreover, the inhibition result in assay [4] was “Active”.

Take `O=C(O[C@H]1C[C@H]2CC[C@@H](C1)[N+]21CCCC1)C(O)(c1ccccc1)c1ccccc1` [TROSPIUM CHLORIDE]: the Ki in [5] was 1.15 nM; in [6], 1.45 nM; in assay [7], 1.02 nM; in assay [8], 6.03 nM; in assay [9], 3.47 nM.
